From ChEMBL document CHEMBL4393712, “Discovery of chalcone-modified estradiol analogs as antitumour agents that Inhibit tumour angiogenesis and epithelial to mesenchymal transition” (Eur J Med Chem, 2019) come the findings set out here.

The test system of series [1] is HeLa. The series can be described thus: Antiproliferative activity against human HeLa cells measured after 72 hrs by MTT assay. It counts as functional, cell-based. In general terms: Tetrazolium dyes change colour on reduction, which living cells bring about.
For series [2], the system named is SK-N-SH. The series can be described thus: Antitumour activity against human SK-N-SH cells assessed as cell growth inhibition measured after 72 hrs by SRB assay. Format: functional, cell-based. The method in brief:
(§1)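 Exponentially growing cells trypsinized, seeded at 5 × 10^4 cells/mL in 96-well plates, cultured overnight, then exposed to compounds for 72 h. Cells fixed with 10% TCA 1 h, stained with SRB 15 min, dye dissolved in Tris-HCl, absorbance read; 50% growth-inhibitory concentration calculated.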
(In SRB staining, fixed cells bind dye roughly in proportion to their protein.)

The subject of series [3] is B16. The series can be described thus: Antitumour activity against mouse B16 cells assessed as cell growth inhibition measured after 72 hrs by SRB assay. The conditions noted are these: B16, 72 h. Format: functional, cell-based. The gist of the method:
as §1

Series [4] relates to ECa-109 cell line. Nature of the series: Antitumour activity against human EC109 cells assessed as cell growth inhibition measured after 72 hrs by SRB assay. Format: functional, cell-based. The settings on record: ECa-109, 72 h. The method in brief: as §1
Series [5] has as its system MGC-803. The series can be described thus: Antitumour activity against human MGC803 cells assessed as cell growth inhibition measured after 72 hrs by SRB assay. It counts as functional, cell-based. The settings on record: MGC-803, 72 h. The gist of the method:
as §1

Series [6] deals with A549. Nature of the series: Antitumour activity against human A549 cells assessed as cell growth inhibition measured after 72 hrs by SRB assay. Format: functional, cell-based. The conditions noted are these: A549, 72 h. The gist of the method:
as §1

Series [7] concerns SMMC-7721. The series can be described thus: Antitumour activity against human SMMC7721 cells assessed as cell growth inhibition measured after 72 hrs by SRB assay. Format: functional, cell-based. The conditions noted are these: SMMC-7721, 72 h. The method in brief:
as §1

The test system of series [8] is Chorioallantoic membrane. Nature of the series: Antiangiogenic activity in chicken chorioallantoic membrane assessed as reduction in neovascularization at 50 ug/ml measured after 72 hrs by CAM assay. Format: functional. The settings on record: Gallus gallus. The method in brief: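 Fertilized chicken eggs incubated 6 days at 37 °C; shell windowed and CAM treated (compounds and controls at […] as printed; saline vehicle control). Eggs re-incubated humidified; membranes fixed and harvested after 72 h. Angiogenesis scored by counting blood vessels and imaging neovascular zones; ten eggs per group.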

The nature of series [9]: Toxicity in nude mouse xenografted with human MCF7 cells assessed as liver edema at 45 mg/kg/day, ip administered for 21 days by HE staining analysis. It counts as organism-based. The settings on record: in vivo, 504 h. For orientation: Xenograft models place foreign cells or tissue in a host animal.
Series [10] in a line: Toxicity in nude mouse xenografted with human MCF7 cells assessed as decrease in body weight at 45 mg/kg/day, ip administered for 21 days. Format: organism-based. The settings on record: in vivo, 504 h. The gist of the method: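 Nude mice (male/female, 4–6 weeks) injected subcutaneously in right forelimb with 5 × 10^7 MCF-7 cells in 200 µL saline; at mean tumour 100 mm3 randomized (n = 5/group): saline 0.2 mL/day, 22.5 or 45 mg/kg/day ip for 21 days. Body weight and tumour volume (length × width²/2) every other day; tumours weighed at day 21.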

The subject of series [11] is HUVEC. Nature of the series: Cytotoxicity against HUVEC assessed as reduction in cell viability measured after 48 to 72 hrs by MTT assay. The conditions noted are these: human. Format: cell-based. The gist of the method: (§2)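 Cells seeded at 3 × 10^3 per well in 96-well plates, incubated overnight, then given fresh medium with a range of drug concentrations for 48 h or 72 h. MTT added (final 500 µg/mL) for 4 h, formazan dissolved in DMSO, absorbance at 570 nm; IC50 derived. Mean ± SD of 3 independent tests.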

Series [12] has as its system GES1. The series can be described thus: Cytotoxicity against human GES-1 cells assessed as reduction in cell viability measured after 48 to 72 hrs by MTT assay. Format: cell-based. The gist of the method: as §2
The test system of series [13] is MGC-803. The series can be described thus: Cytotoxicity against human MGC803 cells assessed as reduction in cell viability measured after 48 to 72 hrs by MTT assay. Format: cell-based. The gist of the method: as §2
For series [14], the system named is PC-3. Nature of the series: Cytotoxicity against human PC3 cells assessed as reduction in cell viability measured after 48 to 72 hrs by MTT assay. Format: cell-based. The method in brief:
as §2

Series [15] is described as follows: Hepatotoxicity in nude mouse xenografted with human MCF7 cells assessed as increase in serum alanine transaminase level at 45 mg/kg/day, ip administered for 21 days by biochemical automatic analyzer. The conditions noted are these: in vivo, 504 h. Format: toxicity, organism-based.
Series [16] can be described thus: Hepatotoxicity in nude mouse xenografted with human MCF7 cells assessed as increase in serum aspartate transaminase level at 45 mg/kg/day, ip administered for 21 days by automatic biochemical analyzer. Format: toxicity, organism-based. The settings on record: in vivo, 504 h.
Series [17] can be described thus: Hepatotoxicity in nude mouse xenografted with human MCF7 cells assessed as increase in serum alkaline phosphatase level at 45 mg/kg/day, ip administered for 21 days by biochemical automatic analyzer. It counts as toxicity, organism-based. The conditions noted are these: in vivo, 504 h.
In series [18] the test system is MCF7. Nature of the series: Antiproliferative activity against human MCF7 cells measured after 72 hrs by MTT assay. Format: functional, cell-based. The conditions noted are these: MCF7, 72 h.
Series [19] deals with MDA-MB-231. Nature of the series: Antiproliferative activity against human MDA-MB-231 cells measured after 72 hrs by MTT assay. Format: functional, cell-based. The conditions noted are these: MDA-MB-231, 72 h.

Activity calls are given as the source filed them. The rule behind the calls is not given here.

Take `C[C@]12CC[C@@H]3c4ccc(O)cc4CC[C@H]3[C@@H]1C/C(=N\O)C2=O`: the half-maximal inhibitory concentration (IC50) – broadly, the concentration that gives 50% inhibition – in series [1] turned out to be 4.41 µM.

`COc1cc2c(cc1O)CC[C@@H]1[C@@H]2CC[C@]2(C)[C@@H](O)CC[C@@H]12` [2-METHOXYESTRADIOL]: the 50% inhibitory concentration (IC50) in series [2] is 1.6 µM; in series [3], 3.4 µM; in series [4], 4.1 µM; in series [5], 4 µM; in [6] it was 1.1 µM; in [7] it was 8.4 µM. The inhibition entry in [8] is “Active”. For the same compound, the Activity entry in series [9], in series [10], in [11], in [12], in series [13] and in [14] was “Toxic” throughout. The Activity entry in series [15], in series [16] and in series [17] was “Toxic” in each case.

Regarding `C[C@]12CC[C@H]3[C@@H](CCC4=CC(=O)CC[C@@]43C)[C@@H]1CC[C@@H]2C(=O)/C=C/c1ccc(F)cc1`, the IC50 in [18] and in [19] was 2 µM in each case.
